Article PMC3256319 (Investigational New Drugs, 2010)
Several values for one entry are separate records, joined by “and”; a condition that tells them apart may be missing. Identical values can stand only once.

Tests used:
[1] = ketoconazole 400 mg; based on IC50 in human liver microsomal preparations
tumor growth = conditions: pre-clinical tumor growth inhibition studies; cited from earlier work
Safety and tolerability = type: in vivo, human healthy volunteers
In short: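 Healthy volunteers in a randomized crossover separated by a 14-day washout. Treatments were a single fasted oral 5-mg dose on day 1, or ketoconazole 400 mg/day on days 1–7 with the 5-mg dose on day 4. Safety was monitored through adverse events, vital signs, ECGs, laboratory tests and physical examinations. AEs were graded by NCI CTCAE v3.0. All subjects receiving at least one dose of any study medication were included.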

[2] = cited from earlier work
[3] = concurrent administration of phenytoin, one patient; cited from earlier work
[4] = Blood pressure change from baseline in crossover study; type: in vivo, human healthy volunteers
In short: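 Randomized two-way crossover in healthy volunteers with placebo on day –1 and a 14-day washout. In one arm, a single oral 5-mg dose was given on day 1 after an overnight fast of at least 8 h. In the other, oral ketoconazole 400 mg/day was given on days 1–7, with the 5-mg dose given alongside it on day 4. BP was measured before blood sampling at PK timepoints and at 10 h post-dose, expressed as time-matched change from baseline. Analysis required at least one baseline and one post-baseline reading.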

[5] = Intrinsic clearance converted from in vivo systemic clearance; parameters: species or system human healthy volunteers
[6] = type: in vivo, human healthy volunteers
[7] = system: axitinib metabolism in human liver microsomes; type: in vitro ADME; conditions: probe axitinib
[8] = axitinib in combination with ketoconazole
[9] = in the presence of ketoconazole

CNC(=O)c1ccccc1Sc1ccc2c(/C=C/c3ccccn3)n[nH]c2c1 [Axitinib]
predicted fold increase in axitinib geometric mean AUC0–∞ [1]: 1.8 fold | predicted fold increase in axitinib geometric mean Cmax [1]: 1.5 fold | effective axitinib concentration (tumor growth): 0.28 to 0.85 nmol/L | tolerability (Safety and tolerability; axitinib alone, single 5-mg dose): well tolerated | tolerability (Safety and tolerability; [8]): well tolerated | average axitinib plasma concentration in clinical trials ([2]; after dosing 5 mg twice daily): 0.19 ± 0.12 nmol/L | effective plasma terminal half-life [2]: 2 to 5 h | oral absolute bioavailability [2]: approximately 58% | time of peak plasma concentrations after dosing ([2]; oral, fed state): 1 to 4 h | fold reduction of axitinib AUC0–24 [3]: approximately 10 fold | fold reduction of axitinib Cmax [3]: approximately 10 fold | mean time-matched changes from baseline in BP [4, 8]: minimal | mean time-matched changes from baseline in BP ([4]; axitinib treatment alone): minimal | clearance attributed to non-metabolic pathways, share ([5]; remaining clearance): 20% | contribution of CYP3A to total CLint ([5]; sensitivity analyses): 50% | contribution of glucuronidation to total CLint ([5]; sensitivity analyses): 30% | pre-dose axitinib plasma concentration ([6]; all pre-dose samples, below lower limit of quantification): < 0.100 ng/mL | half-life ([6]; human, plasma, oral, 5 mg): 9.44 h | fold increase in axitinib geometric mean AUC0–∞ observed clinically [6, 9]: 2.06 fold and ~ 2 fold | fold increase in axitinib geometric mean Cmax observed clinically [6, 9]: 1.50 fold and ~ 1.5 fold

CC(=O)N1CCN(c2ccc(OCC3COC(Cn4ccnc4)(c4ccc(Cl)cc4Cl)O3)cc2)CC1 (stereo not drawn) [Ketoconazole, ketoconazole]
IC50 [7]: 400 nM
